In ChEMBL document CHEMBL1138024, “Aryl urea analogs with broad-spectrum antibacterial activity” (Bioorg Med Chem Lett, 2004):
≈ marks a conversion by molar mass, not a printed value. Values belong to the compound of their own block, whether it stands above or below them.

Legend:
Format in all cases: functional
Staphylococcus aureus [1] = assay: In vitro antibacterial activity against Staphylococcus aureus; value ranges from 6-12 uM
Staphylococcus aureus [2] = assay: In vitro antibacterial activity against Staphylococcus aureus; value ranges from 12-25 uM
Staphylococcus aureus [3] = assay: In vitro antibacterial activity against Staphylococcus aureus; value ranges from 3-6 uM
Staphylococcus aureus [4] = assay: In vitro antibacterial activity against Staphylococcus aureus
Staphylococcus aureus [5] = assay: In vitro antibacterial activity against Staphylococcus aureus; value ranges from 50-100 uM
Pseudomonas aeruginosa = assay: Minimum inhibitory concentration against Pseudomonas aeruginosa ATCC 25416
Mus musculus [6] = assay: In vivo antibacterial activity (Staphylococcus aureus) in a lethal murine model at a dose of 9.4 mg/kg; activity expressed as no. of mice alive/total tested; 4/10
Mus musculus [7] = assay: In vivo antibacterial activity (Staphylococcus aureus) in a lethal murine model at a dose of 4.6 mg/kg; activity expressed as no. of mice alive/total tested; 3/10
Mus musculus [8] = assay: In vivo antibacterial activity (Staphylococcus aureus) in a lethal murine model at a dose of 75 mg/kg; activity expressed as no. of mice alive/total tested; 7/10
Staphylococcus aureus [9] = assay: Minimum inhibitory concentration against Staphylococcus aureus ATCC 13709; value ranges from 3-6 uM
Escherichia coli [10] = assay: Minimum inhibitory concentration against Escherichia coli ATCC 25922; value ranges from 12-25 uM
Staphylococcus aureus [11] = assay: Minimum inhibitory concentration against Staphylococcus aureus ATCC 13709 (+4% BSA); value ranges from 25-50 uM
Method in brief: (§1)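 Same microdilution MIC against S. aureus ATCC 13709, but with 4% bovine serum albumin in the wells. Compound in 0.5% DMSO in water, inoculum about 10³–10⁴ CFU/well, duplicates. Growth was read as A595 after 20–24 h at 37°C against a compound-free control. MIC is reported as the range between full inhibition and viable growth.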

Streptococcus pyogenes [12] = assay: Minimum inhibitory concentration against Streptococcus pyogenes ATCC 49399; value ranges from 3-6 uM
Proteus vulgaris = assay: Minimum inhibitory concentration against Proteus vulgaris ATCC 8427; value ranges from 12-25 uM
Huh-7 [13] = assay: Cytotoxic concentration against Huh7 cells at 48 hours in MTT assay; conditions: Homo sapiens, Huh-7, 48 h
Mus musculus [14] = assay: In vivo antibacterial activity (Staphylococcus aureus) in a lethal murine model at a dose of 18.8 mg/kg; activity expressed as no. of mice alive/total tested; 6/10
Mus musculus [15] = assay: In vivo antibacterial activity (Staphylococcus aureus) in a lethal murine model at a dose of 37.6 mg/kg; activity expressed as no. of mice alive/total tested; 6/10
Mus musculus [16] = assay: In vivo antibacterial activity (Staphylococcus aureus) in a lethal murine model at a dose of 150 mg/kg; activity expressed as no. of mice alive/total tested; 4/10
Enterococcus faecalis [17] = assay: Minimum inhibitory concentration against Enterococcus faecalis ATCC 29212; value ranges from 3-6 uM
Enterococcus faecium [18] = assay: Minimum inhibitory concentration against Enterococcus faecium ATCC 6569
Klebsiella pneumoniae [19] = assay: Minimum inhibitory concentration against Klebsiella pneumoniae ATCC 13383; value ranges from 3-6 uM
Staphylococcus aureus [20] = assay: In vitro antibacterial activity against Staphylococcus aureus; value ranges from 25-50 uM
Mus musculus [21] = assay: In vivo antibacterial activity (Staphylococcus aureus) in a lethal murine model at a dose of 2 mg/kg; activity expressed as no. of mice alive/total tested; 10/10
Enterococcus faecalis [22] = assay: Minimum inhibitory concentration against Enterococcus faecalis ATCC 29212; value ranges from 6-12 uM
Enterococcus faecium [23] = assay: Minimum inhibitory concentration against Enterococcus faecium ATCC 6569; value ranges from 6-12 uM
Huh-7 [24] = assay: Cytotoxic concentration against Huh7 cells at 48 hours in MTT assay; value ranges from 50-100 uM; conditions: Homo sapiens, Huh-7, 48 h
Staphylococcus aureus [25] = assay: Minimum inhibitory concentration against Staphylococcus aureus ATCC 13709 (+4% BSA); value ranges from 50-100 uM; method in brief: as §1
Enterococcus faecium [26] = assay: Minimum inhibitory concentration against Enterococcus faecium ATCC 6569; value ranges from 3-6 uM
Escherichia coli [27] = assay: Minimum inhibitory concentration against Escherichia coli ATCC 25922; value ranges from 6-12 uM
Klebsiella pneumoniae [28] = assay: Minimum inhibitory concentration against Klebsiella pneumoniae ATCC 13383; value ranges from 6-12 uM
Streptococcus pyogenes [29] = assay: Minimum inhibitory concentration against Streptococcus pyogenes ATCC 49399; value ranges from 6-12 uM

Compound: CCOc1ccc(Br)cc1CNCCCNC(=O)Nc1ccc(C(F)(F)F)cc1
MIC (Staphylococcus aureus [1]): 12 µM (≈ 5.69 µg/mL)

Compound: COc1ccccc1/N=C(\S)NCCCNCc1cc(Br)cc(Br)c1
MIC (Staphylococcus aureus [4]): > 100 µM

Compound: O=C(NCCCNCc1cc(C(F)(F)F)cc(C(F)(F)F)c1)Nc1ccc(C(F)(F)F)cc1
MIC (Staphylococcus aureus [5]): 100 µM (≈ 48.7 µg/mL)

Compound: CN(CCCNC(=O)Nc1ccc(C(F)(F)F)cc1)CCCOc1ccc(Br)cc1Br
MIC (Pseudomonas aeruginosa): > 100 µM | No. of animals alive (Mus musculus [6]): 4 | No. of animals alive (Mus musculus [7]): 3 | MIC (Staphylococcus aureus [1]): 12 µM (≈ 6.81 µg/mL) | No. of animals alive (Mus musculus [8]): 7 | MIC (Staphylococcus aureus [9]): 6 µM (≈ 3.4 µg/mL) | MIC (Escherichia coli [10]): 25 µM (≈ 14.2 µg/mL) | MIC (Staphylococcus aureus [11]): 50 µM (≈ 28.4 µg/mL) | MIC (Streptococcus pyogenes [12]): 6 µM (≈ 3.4 µg/mL) | MIC (Proteus vulgaris): 25 µM (≈ 14.2 µg/mL) | CC50 (Huh-7 [13]): > 100 µM | No. of animals alive (Mus musculus [14]): 6 | No. of animals alive (Mus musculus [15]): 6 | No. of animals alive (Mus musculus [16]): 4 | MIC (Enterococcus faecalis [17]): 6 µM (≈ 3.4 µg/mL) | MIC (Enterococcus faecium [18]): > 100 µM | MIC (Klebsiella pneumoniae [19]): 6 µM (≈ 3.4 µg/mL)

Compound: FC(F)(F)c1ccc(N/C(S)=N/CCCNCc2cc(Br)cc(Br)c2)cc1
MIC (Staphylococcus aureus [1]): 12 µM (≈ 6.3 µg/mL)

Compound: CN[C@H](CC(C)C)C(=O)N[C@H]1C(=O)N[C@@H](CC(N)=O)C(=O)N[C@H]2C(=O)N[C@H]3C(=O)N[C@H](C(=O)N[C@H](C(=O)O)c4cc(O)cc(O)c4-c4cc3ccc4O)[C@H](O)c3ccc(c(Cl)c3)Oc3cc2cc(c3O[C@@H]2O[C@H](CO)[C@@H](O)[C@H](O)[C@H]2O[C@H]2C[C@](C)(N)[C@H](O)[C@H](C)O2)Oc2ccc(cc2Cl)[C@H]1O [VANCOMYCIN]
No. of animals alive (Mus musculus [21]): 10

Compound: O=C(NCCCNCc1cccc(-c2ccccc2)c1)Nc1ccc(C(F)(F)F)cc1
MIC (Staphylococcus aureus [1]): 12 µM (≈ 5.13 µg/mL)

Compound: CN(CCCNC(=O)Nc1ccc(C(F)(F)F)cc1)Cc1cc(Br)cc(Br)c1
MIC (Staphylococcus aureus [4]): > 100 µM

Compound: COc1ccc(-c2ccc(CNCCCNC(=O)Nc3ccc(C(F)(F)F)cc3)cc2)cc1
MIC (Staphylococcus aureus [3]): 6 µM (≈ 2.74 µg/mL)

Compound: CCOc1c(Br)cc(Br)cc1CNCCCNC(=O)Nc1ccc(C(F)(F)F)cc1
MIC (Pseudomonas aeruginosa): > 100 µM | MIC (Staphylococcus aureus [3]): 6 µM (≈ 3.32 µg/mL) | MIC (Enterococcus faecalis [22]): 12 µM (≈ 6.64 µg/mL) | MIC (Staphylococcus aureus [9]): 6 µM (≈ 3.32 µg/mL) | MIC (Escherichia coli [10]): 25 µM (≈ 13.8 µg/mL) | MIC (Staphylococcus aureus [11]): 50 µM (≈ 27.7 µg/mL) | MIC (Streptococcus pyogenes [12]): 6 µM (≈ 3.32 µg/mL) | MIC (Proteus vulgaris): 25 µM (≈ 13.8 µg/mL) | MIC (Enterococcus faecium [23]): 12 µM (≈ 6.64 µg/mL) | CC50 (Huh-7 [24]): 100 µM | MIC (Klebsiella pneumoniae [19]): 6 µM (≈ 3.32 µg/mL)

Compound: COc1ccc(N/C(S)=N/CCCNCc2cc(Br)cc(Br)c2)cc1
MIC (Staphylococcus aureus [20]): 50 µM (≈ 24.4 µg/mL)

Compound: CN(C)c1ccc(CNCCCNC(=O)Nc2ccc(C(F)(F)F)cc2)cc1
MIC (Staphylococcus aureus [2]): 25 µM (≈ 9.86 µg/mL)

Compound: CC(C)(C)c1ccc(CNCCCNC(=O)Nc2ccc(C(F)(F)F)cc2)cc1
MIC (Pseudomonas aeruginosa): > 100 µM | MIC (Staphylococcus aureus [3]): 6 µM (≈ 2.44 µg/mL) | MIC (Enterococcus faecalis [22]): 12 µM (≈ 4.89 µg/mL) | MIC (Staphylococcus aureus [25]): 100 µM (≈ 40.7 µg/mL) | MIC (Staphylococcus aureus [9]): 6 µM (≈ 2.44 µg/mL) | MIC (Enterococcus faecium [26]): 6 µM (≈ 2.44 µg/mL) | MIC (Streptococcus pyogenes [12]): 6 µM (≈ 2.44 µg/mL) | MIC (Proteus vulgaris): 25 µM (≈ 10.2 µg/mL) | MIC (Escherichia coli [27]): 12 µM (≈ 4.89 µg/mL) | MIC (Klebsiella pneumoniae [19]): 6 µM (≈ 2.44 µg/mL)

Compound: FC(F)(F)c1cccc(N/C(S)=N/CCCNCc2cc(Br)cc(Br)c2)c1
MIC (Staphylococcus aureus [1]): 12 µM (≈ 6.3 µg/mL)

Compound: COc1ccccc1-c1ccc(CNCCCNC(=O)Nc2ccc(C(F)(F)F)cc2)cc1
MIC (Staphylococcus aureus [1]): 12 µM (≈ 5.49 µg/mL)

Second part, the compound after the results:

MIC (Staphylococcus aureus [2]): 25 µM (≈ 14.6 µg/mL)
Compound: S=C(NCCCNCc1cc(Br)cc(Br)c1)Nc1ccc(I)cc1

MIC (Staphylococcus aureus [3]): 6 µM (≈ 3.06 µg/mL)
Compound: O=C(NCCCNCc1cc(Br)cc(Br)c1)Nc1ccc(Cl)c(Cl)c1

MIC (Staphylococcus aureus [2]): 25 µM (≈ 11.9 µg/mL)
Compound: Fc1cccc(N/C(S)=N/CCCNCc2cc(Br)cc(Br)c2)c1

MIC (Staphylococcus aureus [20]): 50 µM (≈ 24.4 µg/mL)
Compound: COc1cccc(N/C(S)=N/CCCNCc2cc(Br)cc(Br)c2)c1

MIC (Staphylococcus aureus [2]): 25 µM (≈ 12.3 µg/mL)
Compound: S=C(NCCCNCc1cc(Br)cc(Br)c1)Nc1ccccc1Cl

MIC (Staphylococcus aureus [2]): 25 µM (≈ 13.4 µg/mL)
Compound: S=C(NCCCNCc1cc(Br)cc(Br)c1)Nc1ccc(Br)cc1

MIC (Staphylococcus aureus [20]): 50 µM (≈ 23.8 µg/mL)
Compound: Fc1ccccc1/N=C(\S)NCCCNCc1cc(Br)cc(Br)c1

MIC (Pseudomonas aeruginosa): > 100 µM | MIC (Staphylococcus aureus [3]): 6 µM (≈ 3.05 µg/mL) | MIC (Enterococcus faecalis [22]): 12 µM (≈ 6.11 µg/mL) | MIC (Staphylococcus aureus [9]): 6 µM (≈ 3.05 µg/mL) | MIC (Escherichia coli [10]): 25 µM (≈ 12.7 µg/mL) | MIC (Staphylococcus aureus [11]): 50 µM (≈ 25.5 µg/mL) | MIC (Proteus vulgaris): 25 µM (≈ 12.7 µg/mL) | MIC (Klebsiella pneumoniae [28]): 12 µM (≈ 6.11 µg/mL) | MIC (Streptococcus pyogenes [29]): 12 µM (≈ 6.11 µg/mL) | MIC (Enterococcus faecium [18]): > 100 µM
Compound: O=C(NCCCNCc1cc(Br)cc(Br)c1)Nc1ccc(C(F)(F)F)cc1

MIC (Staphylococcus aureus [1]): 12 µM (≈ 5.9 µg/mL)
Compound: S=C(NCCCNCc1cc(Br)cc(Br)c1)Nc1ccc(Cl)cc1
